Results as given in ChEMBL document CHEMBL2434928, “New derivatives of salicylamides: Preparation and antimicrobial activity against various bacterial species” (2013).
In brackets after ≈: the same amount, converted by molar mass.

Key:
Type in all cases: functional
[1] = system: Staphylococcus aureus; experiment: Antimicrobial activity against Staphylococcus aureus ATCC 29213 after 24 hrs by broth microdilution method; details: ATCC 29213, 24 h
Summary of the method: (§1)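 Broth microdilution MIC in Mueller–Hinton broth, per modified NCCLS guidelines. Strains were grown on nutrient agar with 5% ovine blood. Colonies were suspended in PBS (pH 7.2–7.3), adjusted to 0.5 McFarland, then diluted 1:20 in MH broth. Compounds were in DMSO, ≤2.5% final. Drug-free, sterility and DMSO controls were included.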

[2] = system: Pasteurella multocida; experiment: Antimicrobial activity against Pasteurella multocida clinical isolate after 24 hrs by broth microdilution method; summary of the method: as §1
[3] = system: Staphylococcus aureus; experiment: Antimicrobial activity against methicillin-resistant Staphylococcus aureus 630 after 24 hrs by broth microdilution method; details: Staphylococcus aureus, 630, 24 h
Summary of the method: (§2)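 Colonies grown on nutrient agar with 5% ovine blood were suspended in PBS (pH 7.2–7.3), adjusted to 0.5 McFarland, and diluted 1:20 in Mueller–Hinton broth. Compounds were dissolved in DMSO (final ≤2.5%) and tested by NCCLS-modified broth microdilution with drug-free, sterility and broth+DMSO controls.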

[4] = system: Staphylococcus aureus; experiment: Antimicrobial activity against methicillin-resistant Staphylococcus aureus 63718 after 24 hrs by broth microdilution method; details: Staphylococcus aureus, 63718, 24 h; summary of the method: as §2
[5] = system: Staphylococcus aureus; experiment: Antimicrobial activity against methicillin-resistant Staphylococcus aureus 3202 after 24 hrs by broth microdilution method; details: Staphylococcus aureus, 3202, 24 h; summary of the method: as §2
[6] = system: Bacillus cereus; experiment: Antimicrobial activity against Bacillus cereus ATCC 14579 after 24 hrs by broth microdilution method; details: ATCC 14579, 24 h; summary of the method: as §1
[7] = system: Clostridium perfringens; experiment: Antimicrobial activity against Clostridium perfringens CNCTC 5770 after 24 hrs by broth microdilution method; details: CNCTC 5770, 24 h
Summary of the method: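 Colonies grown on blood agar (nutrient agar, 5% ovine blood) were suspended in PBS pH 7.2–7.3, set to 0.5 McFarland, and diluted 1:20 in MH broth for the final inoculum. Compounds were in DMSO (≤2.5% final), tested by NCCLS-modified microdilution with drug-free, sterility and DMSO controls.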

[8] = system: Mycobacterium marinum; experiment: Antimycobacterial activity against Mycobacterium marinum CAMP 5644 after 21 days; details: CAMP 5644, 504 h
Summary of the method: (§3)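 MIC by broth microdilution in Middlebrook 7H9 with ADC enrichment. Compounds were dissolved in DMSO. Inoculum: colonies in sterile water adjusted to 0.5 McFarland, then diluted 1:1000 in sterile water. Drug-free, sterility and medium+DMSO controls were included. Wells were read visually after static incubation in the dark.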

[9] = system: Mycobacterium kansasii; experiment: Antimycobacterial activity against Mycobacterium kansasii DSM 44162 after 7 days; details: DSM 44162, 168 h; summary of the method: as §3
[10] = system: Mycolicibacterium smegmatis; experiment: Antimycobacterial activity against Mycobacterium smegmatis ATCC 700084 after 3 days; details: ATCC 700084, 72 h
Summary of the method: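 Middlebrook 7H9 plus ADC broth microdilution MIC, with compounds in DMSO. Colonies were suspended in sterile water to 0.5 McFarland, then diluted 1:1000 in sterile water. Drug-free, sterility and DMSO controls were included. The visual read followed 3 days of static aerobic incubation at 37 °C in darkness.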

SMILES | MIC [1] | MIC [2] | MIC [3] | MIC [4] | MIC [5] | MIC [6] | MIC [7] | MIC [8] | MIC [9] | MIC [10]
O=C(Nc1ccc(Cl)c(Cl)c1)c1cc(Cl)ccc1O | 0.79 µM (≈ 0.25 µg/mL) | 0.19 µM (≈ 0.0601 µg/mL) | 0.77 µM (≈ 0.244 µg/mL) | 0.77 µM (≈ 0.244 µg/mL) | 0.77 µM (≈ 0.244 µg/mL) | 0.09 µM (≈ 0.0285 µg/mL) | 0.03 µM (≈ 0.0095 µg/mL) | – | – | –
O=C(Nc1ccc(Cl)c(Cl)c1)c1ccc(Cl)cc1O | 0.03 µM (≈ 0.0095 µg/mL) | 0.2 µM (≈ 0.0633 µg/mL) | 0.03 µM (≈ 0.0095 µg/mL) | 0.05 µM (≈ 0.0158 µg/mL) | 0.05 µM (≈ 0.0158 µg/mL) | ≤ 0.03 µM | 0.2 µM (≈ 0.0633 µg/mL) | 3.16 µM (≈ 1 µg/mL) | 3.16 µM (≈ 1 µg/mL) | 12.6 µM (≈ 4 µg/mL)
O=C(Nc1ccc([N+](=O)[O-])cc1)c1cc(Cl)ccc1O | 0.85 µM (≈ 0.249 µg/mL) | 0.03 µM (≈ 0.00878 µg/mL) | 0.85 µM (≈ 0.249 µg/mL) | 1.71 µM (≈ 0.5 µg/mL) | 1.71 µM (≈ 0.5 µg/mL) | 0.85 µM (≈ 0.249 µg/mL) | 1.71 µM (≈ 0.5 µg/mL) | 3.42 µM (≈ 1 µg/mL) | ≤ 0.43 µM | 13.7 µM (≈ 4 µg/mL)
O=C(Nc1ccc(Br)cc1)c1cc(Cl)ccc1O | 0.76 µM (≈ 0.248 µg/mL) | 0.19 µM (≈ 0.062 µg/mL) | 0.76 µM (≈ 0.248 µg/mL) | 0.76 µM (≈ 0.248 µg/mL) | 0.76 µM (≈ 0.248 µg/mL) | 0.38 µM (≈ 0.124 µg/mL) | 3.06 µM (≈ 0.999 µg/mL) | 12.2 µM (≈ 4 µg/mL) | 6.12 µM (≈ 2 µg/mL) | 24.5 µM (≈ 8 µg/mL)
O=C(Nc1ccc(C(F)(F)F)cc1)c1cc(Cl)ccc1O | 0.03 µM (≈ 0.00947 µg/mL) | 0.2 µM (≈ 0.0631 µg/mL) | 0.2 µM (≈ 0.0631 µg/mL) | 0.1 µM (≈ 0.0316 µg/mL) | 0.2 µM (≈ 0.0631 µg/mL) | 0.1 µM (≈ 0.0316 µg/mL) | 1.58 µM (≈ 0.499 µg/mL) | ≤ 0.4 µM | 1.58 µM (≈ 0.499 µg/mL) | 12.7 µM (≈ 4 µg/mL)
COc1ccc(NC(=O)c2cc(Cl)ccc2O)cc1 | > 921 µM | 28.8 µM (≈ 8 µg/mL) | > 921 µM | > 921 µM | > 921 µM | > 921 µM | > 921 µM | – | – | –
COc1ccc(NC(=O)[C@@H](NC(=O)c2cc(Cl)ccc2O)C(C)C)cc1 | > 679 µM | > 679 µM | > 679 µM | > 679 µM | > 679 µM | > 679 µM | > 679 µM | – | – | –
Cc1ccc(NC(=O)[C@H](C)NC(=O)c2cc(Cl)ccc2O)cc1 | > 769 µM | > 769 µM | > 769 µM | > 769 µM | > 769 µM | > 769 µM | > 769 µM | – | – | –
CC(C)[C@H](NC(=O)c1cc(Cl)ccc1O)C(=O)Nc1ccc(C(F)(F)F)cc1 | 4.82 µM (≈ 2 µg/mL) | > 617 µM | 4.82 µM (≈ 2 µg/mL) | 9.64 µM (≈ 4 µg/mL) | 4.82 µM (≈ 2 µg/mL) | 2.41 µM (≈ 1 µg/mL) | 4.82 µM (≈ 2 µg/mL) | 77.1 µM (≈ 32 µg/mL) | 38.6 µM (≈ 16 µg/mL) | 77.1 µM (≈ 32 µg/mL)
CC(C)[C@H](NC(=O)c1ccc(Cl)cc1O)C(=O)Nc1ccc(Br)cc1 | 9.39 µM (≈ 4 µg/mL) | > 601 µM | 9.39 µM (≈ 4 µg/mL) | 18.8 µM (≈ 8 µg/mL) | 9.39 µM (≈ 4 µg/mL) | 2.34 µM (≈ 0.996 µg/mL) | 9.39 µM (≈ 4 µg/mL) | 150 µM (≈ 63.9 µg/mL) | 75.2 µM (≈ 32 µg/mL) | 150 µM (≈ 63.9 µg/mL)
CC(C)[C@H](NC(=O)c1ccc(Cl)cc1O)C(=O)Nc1ccc(Cl)c(Cl)c1 | 2.4 µM (≈ 0.998 µg/mL) | > 615 µM | 2.4 µM (≈ 0.998 µg/mL) | 4.81 µM (≈ 2 µg/mL) | 2.4 µM (≈ 0.998 µg/mL) | 1.2 µM (≈ 0.499 µg/mL) | 38.5 µM (≈ 16 µg/mL) | 77 µM (≈ 32 µg/mL) | 77 µM (≈ 32 µg/mL) | 77 µM (≈ 32 µg/mL)
O=C(N[C@@H](Cc1ccccc1)C(=O)Nc1ccc(Cl)c(Cl)c1)c1ccc(Cl)cc1O | 1.07 µM (≈ 0.496 µg/mL) | > 552 µM | 2.15 µM (≈ 0.997 µg/mL) | 2.15 µM (≈ 0.997 µg/mL) | 1.07 µM (≈ 0.496 µg/mL) | 1.07 µM (≈ 0.496 µg/mL) | 34.5 µM (≈ 16 µg/mL) | 138 µM (≈ 64 µg/mL) | 34.5 µM (≈ 16 µg/mL) | 69 µM (≈ 32 µg/mL)
Cc1ccc(NC(=O)[C@H](Cc2ccccc2)NC(=O)c2cc(Cl)ccc2O)cc1 | > 626 µM | > 626 µM | > 626 µM | > 626 µM | > 626 µM | > 626 µM | > 626 µM | – | – | –
CC(C)[C@H](NC(=O)OCc1ccccc1)C(=O)Oc1ccc(Cl)cc1C(=O)Nc1ccccc1 | > 517 µM | > 517 µM | – | – | – | > 517 µM | – | – | – | –
Cc1ccc(NC(=O)c2cc(Cl)ccc2OC(=O)[C@H](C)NC(=O)OCc2ccccc2)cc1 | 34.3 µM (≈ 16 µg/mL) | 2.14 µM (≈ 0.999 µg/mL) | – | – | – | 7.13 µM (≈ 3.33 µg/mL) | – | 68.5 µM (≈ 32 µg/mL) | 17.1 µM (≈ 8 µg/mL) | > 548 µM
Cc1ccc(NC(=O)c2cc(Cl)ccc2OC(=O)[C@@H](NC(=O)OCc2ccccc2)C(C)C)cc1 | 32.3 µM (≈ 16 µg/mL) | 4.04 µM (≈ 2 µg/mL) | – | – | – | 32.3 µM (≈ 16 µg/mL) | – | 259 µM (≈ 128 µg/mL) | 129 µM (≈ 63.9 µg/mL) | 259 µM (≈ 128 µg/mL)
Cc1ccc(NC(=O)c2cc(Cl)ccc2OC(=O)[C@H](Cc2ccccc2)NC(=O)OCc2ccccc2)cc1 | – | 7.36 µM (≈ 4 µg/mL) | – | – | – | 29.5 µM (≈ 16 µg/mL) | – | 118 µM (≈ 64.1 µg/mL) | 58.9 µM (≈ 32 µg/mL) | 236 µM (≈ 128 µg/mL)
Cc1ccc(NC(=O)[C@@H](NC(=O)c2cc(Cl)ccc2O)C(C)C)cc1 | 88.7 µM (≈ 32 µg/mL) | 88.7 µM (≈ 32 µg/mL) | > 709 µM | > 709 µM | 88.7 µM (≈ 32 µg/mL) | 22.2 µM (≈ 8 µg/mL) | 88.7 µM (≈ 32 µg/mL) | 355 µM (≈ 128 µg/mL) | 88.7 µM (≈ 32 µg/mL) | > 709 µM
CC(C)[C@H](NC(=O)OCc1ccccc1)C(=O)Oc1ccc(Cl)cc1C(=O)Nc1ccc(Br)cc1 | 3.57 µM (≈ 2 µg/mL) | 0.89 µM (≈ 0.498 µg/mL) | 1.78 µM (≈ 0.997 µg/mL) | 3.57 µM (≈ 2 µg/mL) | 1.78 µM (≈ 0.997 µg/mL) | 1.78 µM (≈ 0.997 µg/mL) | 3.57 µM (≈ 2 µg/mL) | 14.3 µM (≈ 8 µg/mL) | 14.3 µM (≈ 8 µg/mL) | 57.2 µM (≈ 32 µg/mL)
O=C(N[C@@H](Cc1ccccc1)C(=O)Oc1ccc(Cl)cc1C(=O)Nc1ccc(Cl)c(Cl)c1)OCc1ccccc1 | 1.67 µM (≈ 0.998 µg/mL) | 0.83 µM (≈ 0.496 µg/mL) | 0.2 µM (≈ 0.12 µg/mL) | 0.2 µM (≈ 0.12 µg/mL) | 0.2 µM (≈ 0.12 µg/mL) | 0.41 µM (≈ 0.245 µg/mL) | 1.67 µM (≈ 0.998 µg/mL) | 26.8 µM (≈ 16 µg/mL) | 13.4 µM (≈ 8 µg/mL) | 26.8 µM (≈ 16 µg/mL)
CC1(C)S[C@@H]2[C@H](NC(=O)[C@H](N)c3ccccc3)C(=O)N2[C@H]1C(=O)O [AMPICILLIN] | 5.72 µM (≈ 2 µg/mL) | 1.43 µM (≈ 0.5 µg/mL) | > 45.8 µM | > 45.8 µM | > 45.8 µM | > 45.8 µM | < 0.72 µM | – | – | –
O=C(O)c1cn(C2CC2)c2cc(N3CCNCC3)c(F)cc2c1=O [CIPROFLOXACIN] | > 48.3 µM | – | > 48.3 µM | > 48.3 µM | > 48.3 µM | – | – | – | – | –
NNC(=O)c1ccncc1 [ISONIAZID] | – | – | – | – | – | – | – | 467 µM (≈ 64 µg/mL) | – | 117 µM (≈ 16 µg/mL)
